Results on 8 compounds are retold here after ChEMBL document CHEMBL1143169, “Highly water-soluble prodrugs of anthelmintic benzimidazole carbamates: synthesis, pharmacodynamics, and pharmacokinetics” (J Med Chem, 2008).

Usually solubility stands for how much of the substance goes into solution per volume. Read a low solubility as little dissolved substance. Broadly, the Tmax is the time at which the peak concentration occurs. One may read the Cmax as the maximum level reached in the sampled fluid or tissue. Usually AUC stands for the area under the concentration-time curve, a measure of exposure.

The source made the active and inactive calls. No cut-off for these calls is given here. Bounds are passed on as bounds.

A short description of data set [1]: Aqueous stability of the compound. In kind it is physicochemical. The settings on record: buffer. A digest of the protocol: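 The compound was dissolved in water at 50 mM and held at pH 5 and at pH 9 for 8 h at room temperature. Remaining intact compound was measured by UV-HPLC.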
The nature of data set [2]: Aqueous solubility at pH 7.4. In kind it is physicochemical.
Data set [3] has as its system Sus scrofa. The data set is described as follows: (§1) Tmax in pig at 6.8 mg/kg, po assessed as sodium (2-(methoxycarbonyl)-5-(phenylsulphonyl)-1H-benzo[d]imidazol-1-yl)methyl phosphate level. It counts as ADME, organism-based. The settings on record: in vivo. More on the design: dose 6.8 mg/kg, route oral.
Data set [4] concerns Sus scrofa. The data set is described as follows: Cmax in pig at 6.8 mg/kg, po. The settings on record: in vivo.
The test system of data set [5] is Oesophagostomum dentatum. Nature of the data set: Anthelmintic activity against Oesophagostomum dentatum infected pig assessed as worm burden reduction. In kind it is functional.
Data set [6] concerns Oesophagostomum dentatum. Nature of the data set: Anthelmintic activity against Oesophagostomum dentatum infected pig assessed as reduction in fecal egg shedding. It counts as functional.
Data set [7] deals with Sus scrofa. The data set is described as §1. The settings on record: in vivo. It counts as ADME, organism-based. Details: dose 6.8 mg/kg, route oral. The source holds these as a separate data set.
The test system of data set [8] is Sus scrofa. Nature of the data set: (§2) AUC in pig at 6.8 mg/kg, po assessed as sodium (2-(methoxycarbonyl)-5-(phenylsulphonyl)-1H-benzo[d]imidazol-1-yl)methyl phosphate level. More on the design: dose 6.8 mg/kg, route oral. The settings on record: in vivo. It counts as ADME, organism-based, Plasma.
Data set [9] has as its system Sus scrofa. Nature of the data set: Cmax in pig at 6.8 mg/kg, po assessed as sodium (2-(methoxycarbonyl)-5-(phenylsulphonyl)-1H-benzo[d]imidazol-1-yl)methyl phosphate. It counts as ADME, organism-based. More on the design: dose 6.8 mg/kg, route oral. The settings on record: in vivo.
The subject of data set [10] is Sus scrofa. The description is as §2. It counts as ADME, organism-based, Plasma. More on the design: dose 6.8 mg/kg, route oral. The settings on record: in vivo. This is another data set of the same source.
Data set [11] deals with Sus scrofa. The data set is described as follows: Tmax in pig at 5.0 mg/kg, po assessed as fenbendazole sulfone level. It counts as ADME, organism-based. The settings on record: in vivo. More on the design: dose 5 mg/kg, route oral. In short, it runs like this: (§3)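 Swine received a single oral dose of 5.0 mg/kg, given as an aqueous solution or suspension. Plasma levels of fenbendazole, fenbendazole sulfoxide and fenbendazole sulfone were measured over time. Cmax, Tmax and AUC were derived for each analyte.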

Data set [12] in a line: AUC in pig at 5.0 mg/kg, po. It counts as ADME, organism-based, Sus scrofa. The settings on record: plasma. Details: dose 5 mg/kg, route oral. A digest of the protocol:
as §3

Data set [13] has as its system Sus scrofa. Nature of the data set: Cmax in pig at 5.0 mg/kg, po assessed as fenbendazole sulfoxide level. In kind it is ADME, organism-based. Details: dose 5 mg/kg, route oral. The settings on record: in vivo. In short, it runs like this:
as §3

Data set [14] has as its system Sus scrofa. The data set is described as follows: Tmax in pig at 5.0 mg/kg, po assessed as fenbendazole sulfoxide level. Details: dose 5 mg/kg, route oral. It counts as ADME, organism-based. The settings on record: in vivo. A digest of the protocol: as §3
Data set [15] in a line: Cmax in pig at 5.0 mg/kg, po. More on the design: dose 5 mg/kg, route oral. The settings on record: in vivo. It counts as ADME, organism-based, Sus scrofa. A digest of the protocol:
as §3

Data set [16] relates to Sus scrofa. The data set is described as follows: Cmax in pig at 5.0 mg/kg, po assessed as fenbendazole sulfone level. In kind it is ADME, organism-based. Details: dose 5 mg/kg, route oral. The settings on record: in vivo. In short, it runs like this:
as §3

Data set [17] can be described thus: Tmax in pig at 5.0 mg/kg, po. In kind it is ADME, organism-based, Sus scrofa. Details: dose 5 mg/kg, route oral. The settings on record: in vivo. In short, it runs like this: as §3
The test system of data set [18] is Sus scrofa. Nature of the data set: AUC in pig at 5.0 mg/kg, po assessed as fenbendazole sulfone level. The settings on record: in vivo. Details: dose 5 mg/kg, route oral. In kind it is ADME, organism-based, Plasma. In short, it runs like this:
as §3

Data set [19] deals with Sus scrofa. The data set is described as follows: AUC in pig at 5.0 mg/kg, po assessed as fenbendazole sulfoxide level. The settings on record: in vivo. More on the design: dose 5 mg/kg, route oral. In kind it is ADME, organism-based, Plasma. A digest of the protocol:
as §3

As to `COC(=O)Nc1nc2cc([S+]([O-])c3ccccc3)ccc2n1COP(=O)([O-])O.[Na+]` (stereo unspecified), the Stability in data set [1] is greater than 8 h. The solubility in [2] was greater than 50 mM.

Turning to `CCCCc1ccc2c(c1)nc(NC(=O)OC)n2COP(=O)([O-])O.[Na+]`, the Stability in data set [1] is greater than 8 h. Moreover, the solubility in [2] is greater than 50 mM.

Consider `CCCSc1ccc2c(c1)nc(NC(=O)OC)n2COP(=O)([O-])O.[Na+]`, for which the Stability in data set [1] is greater than 8 h. In data set [2], this compound had a solubility greater than 50 mM.

`COC(=O)Nc1nc2cc(C(=O)c3ccccc3)ccc2n1COP(=O)([O-])O.[Na+]` yielded a Stability in data set [1] greater than 8 h. Also, the solubility in data set [2] is greater than 50 mM.

The compound `COC(=O)Nc1nc2cc(C(=O)c3ccc(F)cc3)ccc2n1COP(=O)([O-])O.[Na+]` came in with a Stability in [1] greater than 8 h. Further, in [2], the solubility is greater than 50 mM.

As for `COC(=O)Nc1nc2cc(Sc3ccccc3)ccc2n1COP(=O)([O-])O.[Na+]`, the Stability in data set [1] is greater than 8 h. The values for the Tmax in the data set with Sus scrofa [3] and with Sus scrofa [7] were 36 h and 15 h, respectively. For the same compound, the Cmax with Sus scrofa [4] is 1410 ng/mL; in the data set with Sus scrofa [9], 780 ng/mL. Further, the outcome in the data set on Oesophagostomum dentatum [5] and with Oesophagostomum dentatum [6] was Active. In addition, the AUC was 58770 ng·h/mL with Sus scrofa [8] and 31150 ng·h/mL with Sus scrofa [10]. The same compound registered a solubility in data set [2] of 130 mM.

As for `COC(=O)Nc1nc2ccc(Sc3ccccc3)cc2[nH]1` [FENBENDAZOLE], the values for the Tmax (in the data set on Sus scrofa [11]; with Sus scrofa [14]; in data set [17]) were 34 h, 17 h and 5.4 h, respectively. The AUC in data set [12] was 310 ng·h/mL; in the data set on Sus scrofa [18], 12730 ng·h/mL; in the data set on Sus scrofa [19] it was 35000 ng·h/mL. Besides, the Cmax in the data set on Sus scrofa [13] was found to be 1090 ng/mL; in data set [15], 50 ng/mL; with Sus scrofa [16], 380 ng/mL.

As to `COC(=O)Nc1nc2cc(Sc3ccccc3)ccc2[nH]1`, the outcome in the data set on Oesophagostomum dentatum [5] and with Oesophagostomum dentatum [6] was Active.
